Test results reported in the M2OR odorant receptor database.

The compounds below were run against T1, OR2G2 (Homo sapiens) (UniProt Q8NGZ5). Details: stereoisomer not certain.
T1 sequence (whole entry): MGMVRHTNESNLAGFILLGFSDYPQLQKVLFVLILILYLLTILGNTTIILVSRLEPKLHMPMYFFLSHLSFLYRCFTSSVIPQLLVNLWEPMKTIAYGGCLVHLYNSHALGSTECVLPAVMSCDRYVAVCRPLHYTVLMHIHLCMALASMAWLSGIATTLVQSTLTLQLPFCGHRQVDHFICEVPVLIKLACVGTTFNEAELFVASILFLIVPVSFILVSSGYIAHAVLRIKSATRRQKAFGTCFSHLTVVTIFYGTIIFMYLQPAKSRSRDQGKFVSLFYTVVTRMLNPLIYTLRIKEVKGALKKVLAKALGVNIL
Procedure, shortened: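 Whether a receptor–molecule pair is responsive (active) rests on the original authors' judgment that its measured signal was statistically different from baseline. Pairs without that judgment are non-responsive (inactive). Sources used varied assay methods, commonly transient luciferase assays in mammalian cell lines.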

SMILES	odorant receptor agonist call;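 note: active if original authors judged signal statistically different from baseline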
CCC=C(C)C(O)CCCCC (centres undefined)	inactive
CCCCCCCCC(OC(C)=O)OC(C)=O	inactive
CCOC(=O)CC1(C)OCCO1	inactive
CC(CC=O)c1ccc(C(C)(C)C)cc1 (centres undefined)	inactive
CCc1ccc(CC(C)(C)C=O)cc1	inactive
C=CC(C)(O)CCC=C(C)CCC=C(C)C (centres undefined)	inactive
Cc1ccc(C(C)C)cc1O	inactive
CCCC(C)C(=O)OCC (centres undefined)	inactive
C=CC(C)(CCC=C(C)C)OC(C)=O (centres undefined)	inactive
CC(C)=CCCC(C)CC=O (centres undefined)	inactive
CC=CC(=O)C1C(C)=CCCC1(C)C (centres undefined)	active
CC(C)CCCC(C)(C)O	inactive
COC1CC2CC1C1CC(C=O)CC21 (centres undefined)	inactive
CCCCC1CCC(=O)O1 (centres undefined)	inactive
Cc1occc(=O)c1OC(=O)C(C)C	active
CCC(=O)C=CC1C(C)=CCCC1(C)C (centres undefined)	inactive
CC(C)=CCCC(C)=CCO	inactive
CC1=CCC2CC1C2(C)C (centres undefined)	inactive
CCCCCC1C(=O)CCC1CC(=O)OC (centres undefined)	inactive
